pKd: −log10 of the molar value. Where two headings read alike, the source gives them in different places.
Assays:
[1] = biological target: T1, TLR7 (Homo sapiens, UniProt Q9NYK1); assay: TLR selectivity assay; format: cell-based; settings: HEK-Blue hTLR7 cells, R848 1 μg/mL
T1 sequence (Q9NYK1 27-1049): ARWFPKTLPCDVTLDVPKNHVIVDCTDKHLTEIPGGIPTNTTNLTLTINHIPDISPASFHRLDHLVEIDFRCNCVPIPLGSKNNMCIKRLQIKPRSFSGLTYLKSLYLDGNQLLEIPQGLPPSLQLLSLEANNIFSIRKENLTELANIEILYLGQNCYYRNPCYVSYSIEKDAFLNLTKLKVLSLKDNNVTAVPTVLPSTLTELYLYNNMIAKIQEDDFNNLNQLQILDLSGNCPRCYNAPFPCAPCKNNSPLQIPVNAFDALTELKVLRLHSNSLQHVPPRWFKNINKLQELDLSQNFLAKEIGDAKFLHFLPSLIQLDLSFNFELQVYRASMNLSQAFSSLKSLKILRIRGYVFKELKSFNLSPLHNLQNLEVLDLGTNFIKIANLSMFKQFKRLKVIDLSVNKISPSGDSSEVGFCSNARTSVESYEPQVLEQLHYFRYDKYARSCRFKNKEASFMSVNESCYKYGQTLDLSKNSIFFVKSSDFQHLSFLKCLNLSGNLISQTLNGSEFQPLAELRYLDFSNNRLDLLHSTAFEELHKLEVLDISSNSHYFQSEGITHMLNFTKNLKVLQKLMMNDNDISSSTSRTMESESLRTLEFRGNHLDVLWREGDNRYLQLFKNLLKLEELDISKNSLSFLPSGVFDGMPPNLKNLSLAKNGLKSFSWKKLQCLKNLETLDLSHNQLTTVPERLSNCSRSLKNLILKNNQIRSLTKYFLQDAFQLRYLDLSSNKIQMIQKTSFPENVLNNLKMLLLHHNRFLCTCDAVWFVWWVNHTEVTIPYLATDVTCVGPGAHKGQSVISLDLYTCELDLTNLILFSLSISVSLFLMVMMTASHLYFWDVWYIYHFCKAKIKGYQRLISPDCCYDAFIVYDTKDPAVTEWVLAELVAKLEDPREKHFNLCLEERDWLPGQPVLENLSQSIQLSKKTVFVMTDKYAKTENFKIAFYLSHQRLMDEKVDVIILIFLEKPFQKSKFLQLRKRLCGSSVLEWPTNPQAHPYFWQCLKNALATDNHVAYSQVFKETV
Outline: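 HEK-Blue hTLR7 cells were seeded at 7.5 × 10^4 cells/well in DMEM with 10% heat-inactivated FBS. Cells received R848 (1 μg/mL) with varied test-compound concentrations for 24 h at 37 °C, 5% CO2. Supernatant SEAP was developed with Quanti-Blue (30 min–1 h, 37 °C) and read at 620 nm. Normalised with R848-only as 100% and untreated as 0% activation. Three biological replicates, each in triplicate.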

[2] = system: nuclear NF-κB; format: cell-based, human; settings: concentration of 500 nM, THP-1 cells, R848 1 μg/mL, Figure S2
Outline: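 THP-1 cells were seeded at 2 × 10^6 cells/well and differentiated with PMA (100 ng/mL) for 24 h at 37 °C, 5% CO2. Medium was switched to unsupplemented RPMI, then R848 (1 μg/mL) plus test compound was added for 2 h. Nuclear fractions were extracted and quantified by BCA, run on 10% SDS-PAGE and blotted. Probed with anti-p65 (1:1000), then HRP anti-rabbit (1:10000), chemiluminescence. Lamin A/C was the nuclear control.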

[3] = biological target: T2, mouse TLR9 (Mus musculus, UniProt Q9EQU3); assay: IL-12p40 production in splenocytes from hTLR8tg/TLR7-KO mice, TLR9 agonist 1018; format: cell-based; settings: 1018 7.1 ug/mL
T2 sequence (Q9EQU3 26-1032): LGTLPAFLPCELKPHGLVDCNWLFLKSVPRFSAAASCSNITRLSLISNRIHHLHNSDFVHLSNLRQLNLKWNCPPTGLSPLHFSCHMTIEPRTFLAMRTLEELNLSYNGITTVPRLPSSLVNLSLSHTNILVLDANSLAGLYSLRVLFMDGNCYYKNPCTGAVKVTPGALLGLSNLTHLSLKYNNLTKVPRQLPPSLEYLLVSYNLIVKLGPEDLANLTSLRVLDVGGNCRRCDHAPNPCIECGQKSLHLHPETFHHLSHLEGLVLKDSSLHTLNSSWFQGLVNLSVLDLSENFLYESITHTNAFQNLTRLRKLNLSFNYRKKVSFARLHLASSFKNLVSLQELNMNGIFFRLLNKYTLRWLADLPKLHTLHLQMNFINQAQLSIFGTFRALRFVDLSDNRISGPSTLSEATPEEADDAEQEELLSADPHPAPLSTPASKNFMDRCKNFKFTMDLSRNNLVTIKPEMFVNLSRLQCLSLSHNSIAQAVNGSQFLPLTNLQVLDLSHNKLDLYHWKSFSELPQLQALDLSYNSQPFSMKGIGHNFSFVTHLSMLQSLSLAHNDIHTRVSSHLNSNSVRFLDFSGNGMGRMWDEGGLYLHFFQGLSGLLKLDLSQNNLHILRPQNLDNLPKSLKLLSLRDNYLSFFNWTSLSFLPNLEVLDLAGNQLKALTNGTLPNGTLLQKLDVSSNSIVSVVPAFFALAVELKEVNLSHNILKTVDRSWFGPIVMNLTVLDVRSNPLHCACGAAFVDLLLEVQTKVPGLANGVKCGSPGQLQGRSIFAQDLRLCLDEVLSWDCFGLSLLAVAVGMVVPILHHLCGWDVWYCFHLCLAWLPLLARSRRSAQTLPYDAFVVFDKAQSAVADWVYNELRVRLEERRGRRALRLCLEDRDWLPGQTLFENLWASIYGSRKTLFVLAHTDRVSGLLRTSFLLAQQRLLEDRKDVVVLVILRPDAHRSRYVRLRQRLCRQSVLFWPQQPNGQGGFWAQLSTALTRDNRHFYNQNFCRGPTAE
Outline: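 Splenocytes from female […] mice carrying a human TLR8 transgene, prepared by straining and red-cell lysis. Incubated with a dilution series of test compound plus a constant amount of CpG phosphorothioate DNA oligonucleotide 1018 (TLR9 agonist) for 48 h. IL-12p40 measured in culture supernatants. Curves come from a single spleen.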

[4] = biological target: ectodomain of human TLR8; settings: read-out: dissociation constant (Kd), et al., cited from earlier work

Compound | effect on TLR7 [1] | reduction of nuclear NF-κB [2] | activity against mouse TLR9 [3] | pKd ([4]; ITC, ectodomain of human TLR8, ref Zhang, 2018) | pKd ([4]; TLR8 and R848, ref Tanji, 2015)
COc1ccc2c(-c3ccc(O)c(C)c3)ccnc2c1 [CU-CPT9a] | not affected below ~μM concentration | significant reduction | no activity | – | –
Cc1cc(-c2ccnc3cc(O)ccc23)ccc1O [CU-CPT9b] | not affected below ~μM concentration | – | no activity | 7.68 | –
CCOCc1nc2c(N)nc3ccccc3c2n1CC(C)(C)O [R848, reference compound] | – | – | – | – | 6.70

Reference: paper PMC6195466 (Cell chemical biology, 2018)
